# Test results: ChEMBL document CHEMBL1821604, “Anticancer activity and cDNA microarray studies of a (RS)-1,2,3,5-tetrahydro-4,1-benzoxazepine-3-yl]-6-chloro-9H-purine, and an acyclic (RS)-O,N-acetalic 6-chloro-7H-purine” (Eur J Med Chem, 2011)
# What was measured:
# Type in all cases: functional
# HT-29 [1] = assay: Down regulation of SLC28A2 gene expression in human HT-29 cells at IC50 after 48 hrs by cDNA microarray technique relative to control
# HT-29 [2] = assay: Down regulation of FUT9 gene expression in human HT-29 cells at IC50 after 48 hrs by cDNA microarray technique relative to control
# Outline: (§1)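 Cells (8 × 10⁶) were cultured in DMEM with 10% heat-inactivated FBS at 37 °C under 5% CO₂. They were exposed for 48 h to compound at its IC₅₀, with DMSO-treated parallel cultures as controls (final DMSO ≤0.1% v/v). Total RNA was isolated by trizol/chloroform phase separation, RNeasy column cleanup and on-column DNase, then quantified by OD260/OD280. Expression was profiled by cDNA microarray relative to control.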
# HT-29 [3] = assay: Upregulation of YPEL1 gene expression in human HT-29 cells at IC50 after 48 hrs by cDNA microarray technique relative to control
# MCF7 [4] = assay: Down regulation of C1orf131 gene expression in human MCF7 cells at IC50 after 48 hrs by cDNA microarray technique relative to control
# Outline: (§2)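 8 × 10⁶ cells exposed 48 h to compound at its IC50 concentration; total RNA isolated with trizol/chloroform and RNeasy columns including on-column DNase step; RNA quantified by OD 260/280; DMSO-treated cultures as control.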
# HT-29 [5] = assay: Upregulation of PDGFA gene expression in human HT-29 cells at IC50 after 48 hrs by cDNA microarray technique relative to control
# HT-29 [6] = assay: Down regulation of RAB3D gene expression in human HT-29 cells at IC50 after 48 hrs by cDNA microarray technique relative to control
# MCF7 [7] = assay: Upregulation of CD84 gene expression in human MCF7 cells at IC50 after 48 hrs by cDNA microarray technique relative to control
# MCF7 [8] = assay: Upregulation of FGD3 gene expression in human MCF7 cells at IC50 after 48 hrs by cDNA microarray technique relative to control
# MCF7 [9] = assay: Upregulation of HMGCS2 gene expression in human MCF7 cells at IC50 after 48 hrs by cDNA microarray technique relative to control
# HT-29 [10] = assay: Down regulation of TRPA1 gene expression in human HT-29 cells at IC50 after 48 hrs by cDNA microarray technique relative to control
# MCF7 [11] = assay: Upregulation of FLJ10945 gene expression in human MCF7 cells at IC50 after 48 hrs by cDNA microarray technique relative to control
# HT-29 [12] = assay: Down regulation of FLJ32871 gene expression in human HT-29 cells at IC50 after 48 hrs by cDNA microarray technique relative to control; outline: as §1
# HT-29 [13] = assay: Upregulation of GALNT10 gene expression in human HT-29 cells at IC50 after 48 hrs by cDNA microarray technique relative to control
# MCF7 [14] = assay: Down regulation of FLJ12985 gene expression in human MCF7 cells at IC50 after 48 hrs by cDNA microarray technique relative to control; outline: as §1
# MCF7 [15] = assay: Upregulation of MGC2474 gene expression in human MCF7 cells at IC50 after 48 hrs by cDNA microarray technique relative to control
# HT-29 [16] = assay: Upregulation of PDE4B gene expression in human HT-29 cells at IC50 after 48 hrs by cDNA microarray technique relative to control
# MCF7 [17] = assay: Down regulation of CCT6B gene expression in human MCF7 cells at IC50 after 48 hrs by cDNA microarray technique relative to control; outline: as §2
# MCF7 [18] = assay: Down regulation of PARP9 gene expression in human MCF7 cells at IC50 after 48 hrs by cDNA microarray technique relative to control
# MCF7 [19] = assay: Upregulation of RHOH gene expression in human MCF7 cells at IC50 after 48 hrs by cDNA microarray technique relative to control
# MCF7 [20] = assay: Upregulation of CALM1 gene expression in human MCF7 cells at IC50 after 48 hrs by cDNA microarray technique relative to control
# HT-29 [21] = assay: Down regulation of HIRA gene expression in human HT-29 cells at IC50 after 48 hrs by cDNA microarray technique relative to control; outline: as §1
# HT-29 [22] = assay: Down regulation of PP1201 gene expression in human HT-29 cells at IC50 after 48 hrs by cDNA microarray technique relative to control
# HT-29 [23] = assay: Down regulation of ZNF482 gene expression in human HT-29 cells at IC50 after 48 hrs by cDNA microarray technique relative to control
# HT-29 [24] = assay: Down regulation of D4S234E gene expression in human HT-29 cells at IC50 after 48 hrs by cDNA microarray technique relative to control; outline: as §2
# MCF7 [25] = assay: Down regulation of FBXL7 gene expression in human MCF7 cells at IC50 after 48 hrs by cDNA microarray technique relative to control; outline: as §1
# HT-29 [26] = assay: Down regulation of DNAJC7 gene expression in human HT-29 cells at IC50 after 48 hrs by cDNA microarray technique relative to control; outline: as §1
# HT-29 [27] = assay: Down regulation of HNRPA2B1 gene expression in human HT-29 cells at IC50 after 48 hrs by cDNA microarray technique relative to control; outline: as §1
# HT-29 [28] = assay: Down regulation of POLE gene expression in human HT-29 cells at IC50 after 48 hrs by cDNA microarray technique relative to control
# HT-29 [29] = assay: Down regulation of IL26 gene expression in human HT-29 cells at IC50 after 48 hrs by cDNA microarray technique relative to control; outline: as §1
# HT-29 [30] = assay: Down regulation of OR4K15 gene expression in human HT-29 cells at IC50 after 48 hrs by cDNA microarray technique relative to control
# HT-29 [31] = assay: Down regulation of BAP1 gene expression in human HT-29 cells at IC50 after 48 hrs by cDNA microarray technique relative to control; outline: as §2
# HT-29 [32] = assay: Down regulation of MGC2654 gene expression in human HT-29 cells at IC50 after 48 hrs by cDNA microarray technique relative to control
# MCF7 [33] = assay: Upregulation of MAGEA2B gene expression in human MCF7 cells at IC50 after 48 hrs by cDNA microarray technique relative to control
# HT-29 [34] = assay: Down regulation of TNPO1 gene expression in human HT-29 cells at IC50 after 48 hrs by cDNA microarray technique relative to control
# HT-29 [35] = assay: Down regulation of ANXA6 gene expression in human HT-29 cells at IC50 after 48 hrs by cDNA microarray technique relative to control; outline: as §2
# MCF7 [36] = assay: Upregulation of CD1B gene expression in human MCF7 cells at IC50 after 48 hrs by cDNA microarray technique relative to control
# HT-29 [37] = assay: Upregulation of UNC5B gene expression in human HT-29 cells at IC50 after 48 hrs by cDNA microarray technique relative to control
# HT-29 [38] = assay: Down regulation of DKFZp451J0118 gene expression in human HT-29 cells at IC50 after 48 hrs by cDNA microarray technique relative to control; outline: as §2
compound,measurement,setting,value
COC(CN(c1ccccc1CO)S(=O)(=O)c1ccccc1[N+](=O)[O-])n1cnc2ncnc(Cl)c21 (racemic),fold change (FC),HT-29 [1],-3.32
same,fold change (FC),HT-29 [2],-2.25
same,fold change (FC),HT-29 [3],4.71
same,fold change (FC),MCF7 [4],-2.26
same,fold change (FC),HT-29 [5],2.15
same,fold change (FC),HT-29 [6],-2.24
same,fold change (FC),MCF7 [7],3.37
same,fold change (FC),MCF7 [8],2.16
same,fold change (FC),MCF7 [9],2.39
same,fold change (FC),HT-29 [10],-3.22
same,fold change (FC),MCF7 [11],2.07
same,fold change (FC),HT-29 [12],-2.51
same,fold change (FC),HT-29 [13],3.5
same,fold change (FC),MCF7 [14],-2.11
same,fold change (FC),MCF7 [15],2.23
same,fold change (FC),HT-29 [16],3.84
O=C(OCC1c2ccccc2-c2ccccc21)N1CC(n2cnc3c(Cl)ncnc32)OCc2ccccc21 (racemic),fold change (FC),MCF7 [17],-3.22
same,fold change (FC),MCF7 [18],-3.23
same,fold change (FC),MCF7 [19],2.2
same,fold change (FC),MCF7 [20],2.99
same,fold change (FC),HT-29 [21],-2.35
same,fold change (FC),HT-29 [22],-2.04
same,fold change (FC),HT-29 [23],-2.28
same,fold change (FC),HT-29 [24],-2.91
same,fold change (FC),MCF7 [25],-2.86
same,fold change (FC),HT-29 [26],-2.2
same,fold change (FC),HT-29 [27],-2.33
same,fold change (FC),HT-29 [28],-2.12
same,fold change (FC),HT-29 [29],-2.22
same,fold change (FC),HT-29 [30],-3.6
same,fold change (FC),HT-29 [31],-2.13
same,fold change (FC),HT-29 [32],-2.02
same,fold change (FC),MCF7 [33],2.53
same,fold change (FC),HT-29 [34],-2.5
same,fold change (FC),HT-29 [35],-2.27
same,fold change (FC),MCF7 [36],2.31
same,fold change (FC),HT-29 [37],2.42
same,fold change (FC),HT-29 [38],-2.03
